In ChEMBL document CHEMBL1142121, “Triterpenoids from the floral spikes of Betula platyphylla var. japonica and their reversing activity against multidrug-resistant cancer cells” (J Nat Prod, 2007) one finds IC50 data, which are given here for 15 compounds.

Assay type in all cases: cell-based
One assay deals with MCF7. Kind of assay: Cytotoxicity against human MCF7 cells after 48 hrs by MTT assay. The conditions noted are these: MCF7, 48 h. In short, it runs like this:
(§1)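 MCF7 or COLO205 cells in RPMI1640 with 10% FBS, seeded at 5 × 10^3 cells and preincubated 24 h. Graded concentrations (DMSO final <0.5%) were then applied for 48 h at 37 °C, 5% CO2. Proliferation read by MTT. IC50 was the concentration halving absorbance versus vehicle-treated controls. Mean ± SE of 3–4 experiments.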

A further assay concerns COLO 205. Briefly: Cytotoxicity against human COLON205 cells after 48 hrs by MTT assay. The conditions noted are these: COLO 205, 48 h. In short, it runs like this: as §1
Assay [1] can be described thus: Cytotoxicity against human colchicine-resistant KBC2 cells in presence of 2.5 uM colchicine after 48 hrs by MTT assay. To be noted: KB-C2, 48 h. The method in brief:
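Colchicine-resistant KB-C2 cells, maintained in DMEM/10% FBS with 2 µg/mL colchicine. Seeded at 5 × 10^3 cells/well, preincubated 24 h, then given graded test concentrations (DMSO final <0.5%) together with 2.5 µM colchicine for 48 h at 37 °C, 5% CO2. MTT read-out. IC50 was 50% of vehicle-control absorbance. Mean ± SE, 3–4 experiments.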
(In general: Tetrazolium assays rely on reduction of a dye to a coloured formazan, in cell work by metabolically active cells.)

For a further assay, the system named is K562. Briefly: Cytotoxicity against human K562 cells after 48 hrs by MTT assay. The conditions noted are these: K562, 48 h. In short, it runs like this:
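K562 leukemia cells, 1 × 10^4 cells/well in medium with 10% FBS, preincubated 24 h. Test samples were then added at various concentrations (DMSO final <0.5%) for 48 h at 37 °C, 5% CO2. MTT assay. IC50 was 50% absorbance relative to vehicle controls. Mean ± SE from 3–4 experiments.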

Assay [2] is described as follows: Cytotoxicity against human doxorubicin-resistant K562/Adr cells in presence of 1 uM doxorubicin after 48 hrs by MTT assay.
A short description of assay [3]: Cytotoxicity against human doxorubicin-resistant K562/Adr cells after 48 hrs by MTT assay. The method in brief: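 Doxorubicin-resistant K562/Adr cells, maintained in RPMI1640/10% FBS containing 0.5 µM doxorubicin. Seeded at 1 × 10^4 cells/well, preincubated 24 h, then incubated 48 h at 37 °C, 5% CO2 with graded test concentrations (DMSO final <0.5%). MTT read-out. IC50 was 50% of vehicle-control absorbance. Mean ± SE, 3–4 experiments.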

The nature of assay [4]: Cytotoxicity against human colchicine-resistant KBC2 cells after 48 hrs by MTT assay. To be noted: KB-C2, 48 h. In short, it runs like this: (§2)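 KB and KB-C2 cells grown in DMEM with 10% FBS, with KB-C2 maintained with 2 µg/mL colchicine. 5 × 10^3 cells/well were preincubated 24 h, then exposed 48 h at 37 °C, 5% CO2 to graded concentrations (DMSO final <0.5%). MTT read-out. IC50 was the concentration giving 50% of vehicle-control absorbance. Mean ± SE of 3–4 experiments.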

For another assay, the system named is KB. Briefly: Cytotoxicity against human KB cells after 48 hrs by MTT assay. The method in brief: as §2

The IC50 is the concentration that inhibits the measured activity by half. Take `CC(=O)O[C@@H]1CC[C@]2(C)[C@H]3CC[C@@H]4[C@@H]([C@]5(C)CC[C@H](C(C)(C)O)O5)CC[C@@]4(C)[C@]3(C)CC[C@H]2C1(C)C`: the IC50 with MCF7 was found to be 47.5 µM; in the assay on COLO 205 it was 54.2 µM; in assay [1] it was 43.6 µM; with K562 it was 41.6 µM; in assay [2], 68.3 µM; in assay [3] it was 50.5 µM. In addition, the IC50 in assay [4] is 89.6 µM; in the assay with KB, 44.8 µM.
Regarding `CC(C)(O)[C@H]1CC[C@@](C)([C@H]2CC[C@]3(C)[C@@H]2CC[C@@H]2[C@@]4(C)CC[C@@H](OC(=O)CC(=O)O)C(C)(C)[C@@H]4CC[C@]23C)O1`, the IC50 with MCF7 was determined as 64.1 µM; in the assay with COLO 205 it was 55.6 µM; in assay [1], 65.5 µM; with K562, 57.5 µM; in assay [2] it was 42.5 µM; in assay [3] it was 47.2 µM. In addition, the IC50 in assay [4] came to 69.6 µM; with KB it was 60.8 µM.
Take `C=C(C)[C@@H](O)CC[C@](C)(O)[C@H]1CC[C@]2(C)[C@@H]1CC[C@@H]1[C@@]3(C)CCC(=O)C(C)(C)[C@@H]3CC[C@]12C`: the IC50 turned out to be 73.1 µM in the assay with MCF7; 58.8 µM in the assay on COLO 205; 29.8 µM in assay [1]; 40.2 µM in the assay with K562; 50.4 µM in assay [2]; 35.9 µM in assay [3]. Also, the values for the IC50 (in assay [4]; with KB) were 78.5 µM and 70.2 µM, respectively.
With `CC(=O)O[C@@H]1C[C@@H]2[C@@]3(C)CC[C@@H](O)C(C)(C)[C@@H]3CC[C@@]2(C)[C@]2(C)CC[C@H]([C@]3(C)CC[C@H](C(C)(C)O)O3)[C@@H]12`, the IC50 was 34.2 µM with MCF7; 36.7 µM with COLO 205; 3.5 µM in assay [1]; 27.5 µM in the assay with K562; 15.3 µM in assay [2]; 15.4 µM in assay [3]. The values for the IC50 (in assay [4]; in the assay with KB) were 25.7 µM and 36.5 µM, respectively.
Take `CC(=O)O[C@@H]1C[C@@H]2[C@@]3(C)CC[C@@H](OC(C)=O)C(C)(C)[C@@H]3CC[C@@]2(C)[C@]2(C)CC[C@H]([C@]3(C)CC[C@H](C(C)(C)O)O3)[C@@H]12`: the IC50 is 78.4 µM with MCF7; 58 µM with COLO 205; 3 µM in assay [1]; 26.2 µM in the assay on K562; 23.9 µM in assay [2]; 33.2 µM in assay [3]. Besides, the values for the IC50 (in assay [4]; in the assay on KB) were 62.2 µM and 35.1 µM, respectively.
Regarding `COC(=O)CC(=O)O[C@@H]1CC[C@]2(C)[C@H]3CC[C@@H]4[C@@H]([C@]5(C)CCC(=O)O5)CC[C@@]4(C)[C@]3(C)CC[C@H]2C1(C)C`, the IC50 in the assay on MCF7 was greater than 100 µM; with COLO 205, greater than 100 µM; in assay [1], 3.3 µM; in the assay on K562, 47.2 µM; in assay [2] it was 26.5 µM; in assay [3], 56.1 µM. Further, the IC50 in assay [4] was 30.4 µM; in the assay with KB it was 58 µM.
Regarding `CC(C)(O)[C@H]1CC[C@@](C)([C@H]2CC[C@]3(C)[C@@H]2CC[C@@H]2[C@@]4(C)CC[C@@H](O)C(C)(C)[C@@H]4CC[C@]23C)O1`, the IC50 with MCF7 was 57.9 µM; in assay [1], 28.6 µM; with K562, 48.5 µM; in assay [2], 45.2 µM; in assay [3], 73.9 µM; in assay [4] it was 55.3 µM. For the same compound, the IC50 in the assay with KB was 43.4 µM.
Consider `C=C1CC[C@]2(C)CC[C@]3(C)[C@H](CC[C@@H]4[C@@](C)(CCC(=O)O)[C@H](C(=C)C)CC[C@]43C)[C@@H]2[C@H]1C`, for which the IC50 (in the assay on MCF7; in the assay with COLO 205; in assay [1]; in the assay on K562; in assay [2]; in assay [3]) was greater than 100 µM each time. Besides, the IC50 (in assay [4]; in the assay on KB) was greater than 100 µM in each case.
As for `C=C(C)[C@@H]1CC[C@]2(C)[C@H](CCC3=C4CC(C)(C)CC[C@]4(C)CC[C@]32C)[C@@]1(C)CCC(=O)O`, the IC50 in the assay on MCF7 stood at 37.4 µM; with COLO 205, 38.1 µM; in assay [1] it was 36.3 µM; in the assay on K562 it was 28 µM; in assay [2], 24.8 µM; in assay [3], 25.9 µM. For the same compound, the values for the IC50 (in assay [4]; with KB) were 58 µM and 27.5 µM, respectively.
In the case of `COC(=O)CC(=O)O[C@@H]1CC[C@]2(C)[C@H]3CC[C@@H]4[C@@H]([C@]5(C)CC[C@H](C(C)(C)O)O5)CC[C@@]4(C)[C@]3(C)CC[C@H]2C1(C)C`, the IC50 in the assay on MCF7 turned out to be 63.6 µM; in the assay on COLO 205, 57.2 µM; in assay [1], 13.6 µM; with K562 it was 35.4 µM; in assay [2], 41.1 µM; in assay [3], 31.1 µM. Moreover, the IC50 was found to be 87 µM in assay [4] and 64.2 µM with KB.
In the case of `C=C(C)[C@@H]1CC[C@]2(C(=O)O)CC[C@]3(C)[C@H](CC[C@@H]4[C@@]5(C)CCC(=O)C(C)(C)[C@@H]5CC[C@]43C)[C@@H]12` [BETUNOLIC ACID], the IC50 in the assay on MCF7 was determined as 49 µM; with COLO 205, 36.8 µM; in assay [1] it was 0.64 µM; with K562, 16.1 µM; in assay [2] it was 48.4 µM; in assay [3], 73.5 µM. Moreover, the IC50 in assay [4] was found to be 2.3 µM; in the assay on KB, 3.8 µM.
`CC1(C)[C@H](O)CC[C@]2(C)[C@H]3CC[C@@H]4[C@@H]([C@]5(C)CCC(=O)O5)CC[C@@]4(C)[C@]3(C)CC[C@@H]12` [CABRALEAHYDROXYLACTONE]: the half-inhibitory concentration (IC50) with MCF7 is greater than 100 µM; in the assay on COLO 205, greater than 100 µM; in assay [1], 20.6 µM; with K562, greater than 100 µM; in assay [2], greater than 100 µM; in assay [3] it was greater than 100 µM. Moreover, the IC50 (in assay [4]; in the assay with KB) was greater than 100 µM throughout.
As for `CC1(C)C(=O)CC[C@]2(C)[C@H]3CC[C@@H]4[C@@H]([C@]5(C)CCC(=O)O5)CC[C@@]4(C)[C@]3(C)CC[C@@H]12` [CABRALELACTONE], the IC50 with MCF7 is 97.9 µM; in the assay on COLO 205, greater than 100 µM; in assay [1], 28.5 µM; in the assay with K562 it was greater than 100 µM; in assay [2], greater than 100 µM; in assay [3], greater than 100 µM. Also, the IC50 in assay [4] is greater than 100 µM; with KB, 63.5 µM.
In the case of `CC(C)(O)[C@@H]1CC[C@@](C)([C@H]2CC[C@]3(C)[C@@H]2CC[C@@H]2[C@@]4(C)CCC(=O)C(C)(C)[C@@H]4CC[C@]23C)O1` [CABRALEONE], the IC50 in the assay with MCF7 was greater than 100 µM; in the assay on COLO 205, greater than 100 µM; in assay [1], 62.4 µM; in the assay on K562, greater than 100 µM; in assay [2] it was greater than 100 µM; in assay [3] it was greater than 100 µM. In addition, the IC50 (in assay [4]; with KB) was greater than 100 µM in each case.
Take `CC(C)=CCC[C@](C)(O)[C@H]1CC[C@]2(C)[C@@H]1CC[C@@H]1[C@@]3(C)CCC(=O)C(C)(C)[C@@H]3CC[C@]12C` [DIPTEROCARPOL]: the half-inhibitory concentration (IC50) in the assay on MCF7 was greater than 100 µM; with COLO 205 it was greater than 100 µM; in assay [1], 38.2 µM; with K562, greater than 100 µM; in assay [2], greater than 100 µM; in assay [3], greater than 100 µM. Further, the IC50 (in assay [4]; in the assay with KB) was greater than 100 µM each time.
